ChEMBL document CHEMBL1139875, “Discovery of 4-aminobutyric acid derivatives possessing anticonvulsant and antinociceptive activities: a hybrid pharmacophore approach” (2007)
The source made the active and inactive calls. The rule behind the calls is not given here.

Key:
Rattus norvegicus [1] = test: Effect on spontaneous pain in Sprague-Dawley rat CCI model assessed as duration of paw withdrawal at 100 mg/kg, ip after 2 hrs; assay type: functional; conditions: route intraperitoneal
Procedure, shortened: (§1)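 Unilateral CCI of sciatic nerve (Bennett and Xie) in Sprague-Dawley rats under i.p. pentobarbital sodium (65 mg/kg). Spontaneous pain is scored over 5 min after 10 min acclimatization, as cumulative time the ipsilateral paw is held off the floor. Paw lifts from locomotion or repositioning are excluded. Drug is given at 100 mg/kg i.p. with 30% v/v PEG 400 vehicle. Mean ± SEM, n = 4, compared with predrug by ANOVA/Bonferroni.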

Rattus norvegicus [2] = test: Anti-cold allodynia effect in Sprague-Dawley rat CCI model assessed as duration of paw withdrawal 100 mg/kg, ip after 1 hr; assay type: functional; conditions: route intraperitoneal
Procedure, shortened: (§2)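 CCI by sciatic nerve ligation under pentobarbital (65 mg/kg i.p.). Rats tested at baseline and 9 days post-surgery; those with allodynia dosed i.p. 100 mg/kg, vehicle 30% v/v PEG 400 in water. Acetone (100-200 µL) misted on midplantar affected paw; withdrawal duration recorded, three samples averaged, at least 3 min apart; n = 4.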

Mus musculus [3] = test: Analgesic activity in Swiss Albino mouse assessed as inhibition of acetic acid-induced writhing responses at 100 mg/kg, ip; assay type: functional; conditions: route intraperitoneal
Procedure, shortened: (§3)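 Mice in groups of six dosed i.p. at 100 mg/kg, controls receiving 30% v/v PEG 400 in water. Writhing induced by i.p. 0.1 mL of 3% v/v acetic acid 1 h after drug. Writhes (abdominal stretch with at least one hind limb extended) counted over 30 min; % inhibition calculated. Mean ± SEM, Student's t test.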

Rattus norvegicus [4] = test: Effect on spontaneous pain in Sprague-Dawley rat SNL model assessed as duration of paw withdrawal at 100 mg/kg, ip after 2 hrs; assay type: functional; conditions: route intraperitoneal
Procedure, shortened: (§4)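 Rats underwent left L5 spinal nerve ligation (Kim and Chung) under i.p. pentobarbital (65 mg/kg). Spontaneous pain is recorded for 5 min after 10 min acclimatization, as cumulative duration the ipsilateral paw is lifted, excluding locomotor lifts. Dosing is 100 mg/kg i.p. in 30% v/v PEG 400/water, with testing at 0.5–2.5 h. Four rats, mean ± SEM versus predrug, one-way ANOVA with Bonferroni.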

Rattus norvegicus [5] = test: Effect on spontaneous pain in Sprague-Dawley rat CCI model assessed as duration of paw withdrawal at 100 mg/kg, ip after 1 hr; assay type: functional; conditions: route intraperitoneal
Procedure, shortened: (§5)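 CCI rats (n = 4) dosed 100 mg/kg i.p. (vehicle 30% v/v PEG 400 in water). After 10 min acclimatization in a cage 5 cm above ground, cumulative time the ipsilateral paw was held off the floor over 5 min recorded, excluding locomotion lifts. Mean ± SEM; ANOVA/Bonferroni versus predrug.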

Mus musculus [6] = test: Anticonvulsant activity in Swiss Albino mouse at 300 mg/kg, ip after 0.5 hr by MES test; assay type: functional, organism-based; design: dose 300 mg/kg
Procedure, shortened: (§6)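 Mice (Swiss, 20-25 g) given i.p. doses of 30, 100 and 300 mg/kg under ADD program protocols, three per group, examined at 0.5 and 4 h in MES, scPTZ, scSTY or scPIC seizure tests. Value is the minimum dose protecting half or more of the mice.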

Mus musculus [7] = test: Neurotoxicity in Swiss Albino mouse at 300 mg/kg, ip after 4 hrs by rotarod test; assay type: functional, organism-based; design: dose 300 mg/kg
Procedure, shortened: (§7)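 Swiss mice (20-25 g) are trained on an accelerating rotorod (10 rpm, 3.2 cm rod), then injected i.p. at 30, 100 or 300 mg/kg, with three per group. Neurotoxicity means failure to keep equilibrium for at least 1 min in each of three trials, checked at 0.5 and 4 h. The value reported is the minimum dose affecting half or more of the mice.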

Rattus norvegicus [8] = test: Effect on spontaneous pain in Sprague-Dawley rat CCI model assessed as duration of paw withdrawal at 100 mg/kg, ip after 1.5 hrs; assay type: functional; conditions: route intraperitoneal; procedure, shortened: as §1
Rattus norvegicus [9] = test: Effect on spontaneous pain in Sprague-Dawley rat SNL model assessed as duration of paw withdrawal at 100 mg/kg, ip after 1.5 hrs; assay type: functional; conditions: route intraperitoneal; procedure, shortened: as §4
Mus musculus [10] = test: Anticonvulsant activity in Swiss Albino mouse at 300 mg/kg, ip after 0.5 hr by scPTZ test; assay type: functional, organism-based; design: dose 300 mg/kg; procedure, shortened: as §6
Mus musculus [11] = test: Neurotoxicity in Swiss Albino mouse at 300 mg/kg, ip after 0.5 hr by rotarod test; assay type: functional, organism-based; design: dose 300 mg/kg; procedure, shortened: as §7
Rattus norvegicus [12] = test: Effect on spontaneous pain in Sprague-Dawley rat SNL model assessed as duration of paw withdrawal at 100 mg/kg, ip after 0.5 hr; assay type: functional; conditions: route intraperitoneal; procedure, shortened: as §4
Rattus norvegicus [13] = test: Anti-cold allodynia effect in Sprague-Dawley rat CCI model assessed as duration of paw withdrawal 100 mg/kg, ip after 2.5 hr; assay type: functional; conditions: route intraperitoneal; procedure, shortened: as §2
Mus musculus [14] = test: Anticonvulsant activity in Swiss Albino mouse at 300 mg/kg, ip after 4 hrs by MES test; assay type: functional, organism-based; design: dose 300 mg/kg; procedure, shortened: as §6
Mus musculus [15] = test: Anticonvulsant activity in Swiss Albino mouse at 300 mg/kg, ip after 4 hrs by scSTY test; assay type: functional, organism-based; design: dose 300 mg/kg; procedure, shortened: as §6
Rattus norvegicus [16] = test: Anti-cold allodynia effect in Sprague-Dawley rat CCI model assessed as duration of paw withdrawal 100 mg/kg, ip after 1.5 hr; assay type: functional; conditions: route intraperitoneal; procedure, shortened: as §2
Rattus norvegicus [17] = test: Anti-cold allodynia effect in Sprague-Dawley rat CCI model assessed as duration of paw withdrawal 100 mg/kg, ip after 2 hr; assay type: functional; conditions: route intraperitoneal; procedure, shortened: as §2
Rattus norvegicus [18] = test: Anti-cold allodynia effect in Sprague-Dawley rat CCI model assessed as duration of paw withdrawal at 100 mg/kg, ip after 0.5 hr; assay type: functional; conditions: route intraperitoneal; procedure, shortened: as §2
Rattus norvegicus [19] = organism: Rattus norvegicus; test: Anti-dynamic allodynic effect in Sprague-Dawley rat CCI model assessed as latency to paw withdrawal after 1 hr; assay type: functional
Procedure, shortened: (§8)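 Rats with sciatic nerve chronic constriction injury (pentobarbital 65 mg/kg i.p. anaesthesia), baseline and day 9 testing, then drug per randomization table. After 10 min acclimatization, affected plantar surface stroked mildly with a cotton-bud; paw lift recorded. n = 4; retested 0.5-2.5 h post-dose.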

Mus musculus [20] = test: Anticonvulsant activity in Swiss Albino mouse at 100 mg/kg, ip after 4 hrs by scPIC test; assay type: functional, organism-based; design: dose 100 mg/kg; procedure, shortened: as §6
Rattus norvegicus [21] = test: Effect on spontaneous pain in Sprague-Dawley rat SNL model assessed as duration of paw withdrawal at 100 mg/kg, ip after 2.5 hrs; assay type: functional; conditions: route intraperitoneal; procedure, shortened: as §4
Rattus norvegicus [22] = organism: Rattus norvegicus; test: Anti-dynamic allodynic effect in Sprague-Dawley rat CCI model assessed as latency to paw withdrawal after 1.5 hr; assay type: functional; procedure, shortened: as §8
Rattus norvegicus [23] = test: Effect on spontaneous pain in Sprague-Dawley rat CCI model assessed as duration of paw withdrawal at 100 mg/kg, ip after 2.5 hrs; assay type: functional; conditions: route intraperitoneal; procedure, shortened: as §1
Rattus norvegicus [24] = test: Effect on spontaneous pain in Sprague-Dawley rat CCI model assessed as duration of paw withdrawal at 100 mg/kg, ip after 0.5 hr; assay type: functional; conditions: route intraperitoneal; procedure, shortened: as §5
Rattus norvegicus [25] = organism: Rattus norvegicus; test: Anti-dynamic allodynic effect in Sprague-Dawley rat CCI model assessed as latency to paw withdrawal after 2 hr; assay type: functional; procedure, shortened: as §8
Rattus norvegicus [26] = organism: Rattus norvegicus; test: Anti-dynamic allodynic effect in Sprague-Dawley rat CCI model assessed as latency to paw withdrawal after 2.5 hr; assay type: functional; procedure, shortened: as §8
Mus musculus [27] = test: Anticonvulsant activity in Swiss Albino mouse at 300 mg/kg, ip after 0.5 hr by scSTY test; assay type: functional, organism-based; design: dose 300 mg/kg; procedure, shortened: as §6
Rattus norvegicus [28] = organism: Rattus norvegicus; test: Anti-dynamic allodynic effect in Sprague-Dawley rat CCI model assessed as latency to paw withdrawal after 0.5 hr; assay type: functional; procedure, shortened: as §8
Mus musculus [29] = test: Analgesic activity in Swiss Albino mouse assessed as number of acetic acid-induced writhing per 30 min after 100 mg/kg, ip; assay type: functional; conditions: route intraperitoneal; procedure, shortened: as §3
Rattus norvegicus [30] = test: Effect on spontaneous pain in Sprague-Dawley rat SNL model assessed as duration of paw withdrawal at 100 mg/kg, ip after 1 hr; assay type: functional; conditions: route intraperitoneal; procedure, shortened: as §4

## O=C(O)CCCNC(=O)NN=C(Cc1ccccc1)Cc1ccccc1
Rattus norvegicus [1]
  Activity: 3.2 s
Rattus norvegicus [2]
  Activity: 11.6 s
Mus musculus [3]
  inhibition in vivo at 100 mg/kg: 94%
Rattus norvegicus [4]
  Activity: 11.8 s
Rattus norvegicus [5]
  Activity: 9.7 s
Mus musculus [6]
  Activity: inactive
Mus musculus [7]
  Activity: inactive
Rattus norvegicus [8]
  Activity: 1.3 s
Rattus norvegicus [9]
  Activity: 8.9 s
Mus musculus [10]
  Activity: inactive
Mus musculus [11]
  Activity: inactive
Rattus norvegicus [12]
  Activity: 22.2 s
Rattus norvegicus [13]
  Activity: 8.3 s
Mus musculus [14]
  Activity: inactive
Mus musculus [15]
  Activity: Active
Rattus norvegicus [16]
  Activity: 10.4 s
Rattus norvegicus [17]
  Activity: 9.1 s
Rattus norvegicus [18]
  Activity: 24.6 s
Rattus norvegicus [19]
  Activity: 13.5 s
Mus musculus [20]
  Activity: Active
Rattus norvegicus [21]
  Activity: 7.4 s
Rattus norvegicus [22]
  Activity: 10.9 s
Rattus norvegicus [23]
  Activity: 8.5 s
Rattus norvegicus [24]
  Activity: 9.2 s
Rattus norvegicus [25]
  Activity: 10.9 s
Rattus norvegicus [26]
  Activity: 10.3 s
Mus musculus [27]
  Activity: Active
Rattus norvegicus [28]
  Activity: 12 s
Mus musculus [29]
  Activity: 10.3
Rattus norvegicus [30]
  Activity: 7.9 s
